We go through 98 compounds from ChEMBL document CHEMBL4513216, “Probing the Open Global Health Chemical Diversity Library for Multistage-Active Starting Points for Next-Generation Antimalarials” (ACS Infect Dis, 2020).

Molecules are shown by their SMILES.

A short description of the data set: Toxicity liver stage against HepG2, at 10uM. Format: cell-based. More on the design: test concentration 10 uM, cell line HepG2-A16-CD81EGFP. To be noted: human, HepG2-A16-CD81EGFP cells; read-out: INHIBITION
The essentials:
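Uninfected HepG2-A16-CD81EGFP cells, 3 × 10^3 per well, 1536-well, plated on prespotted compound at 10 μM final, parasite-free screening media added to match infected plates; puromycin 10 μM positive, DMSO 0.5% negative; run in parallel with 48 h PbLuc assay at 37 °C, 5% CO2; viability by CellTiter-Glo luminescence, normalized to controls.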
Consider `COC(=O)c1ccc(Cn2nc(C)cc2C)cc1`, for which the cytotoxicity at 10 µM was 10.8%.

Consider `F[C@@H]1CN(Cc2ccccc2)C[C@@H]1OCc1nc2ccccc2[nH]1`, for which the cytotoxicity at 10 µM came out at 4.61%.

For `COC(=O)c1cccc2nc([C@H]3CCN(Cc4ccccc4F)C3)oc12`, the cytotoxicity at 10 µM was -5.46%.

Consider `Cc1cccc(O[C@H]2COCCN(Cc3sc(C)nc3C)C2)n1`, for which the cytotoxicity at 10 µM is -1.5%.

On to `CCOCCNC(=O)c1cccnc1Sc1cc(OC)ccc1OC`, for which the cytotoxicity at 10 µM came out at 0.354%.

As to `Cc1cc(=O)n(CCNC(=O)c2ccccc2Cl)cn1`, the cytotoxicity at 10 µM is -5.07%.

Consider `CNC(=O)c1nc2c(s1)CCN(C(=O)c1ccc(OC)cc1)CC2`, for which the cytotoxicity at 10 µM amounted to 0.428%.

With `CC(C)n1[nH]c(=O)c2c1NC(=O)CC2c1cccc2cccnc12` (stereo not drawn), the cytotoxicity at 10 µM is 2.83%.

As to `Cn1nc(CNC(=O)C2CC2)cc1C1CC1`, the cytotoxicity at 10 µM came to 1.96%.

Consider `CC(C)NC(=O)c1ccc2c(c1)nc1n2CCN(C(C)C)C1`, for which the cytotoxicity at 10 µM is 3.54%.

On to `CCn1cc(C(=O)N2CCOCC2)cn1`, for which the cytotoxicity at 10 µM worked out at 0.805%.

Take `O=C(Nc1cc(-c2cccnc2)no1)C1CCCCC1`: the cytotoxicity at 10 µM is 0.171%.

With `CCn1cc(CN(C)S(=O)(=O)c2ccc(Cl)cc2)cn1`, the cytotoxicity at 10 µM was found to be 3.77%.

As to `CNc1ncc(CN(C)CCN2CCCCC2)cn1`, the cytotoxicity at 10 µM came out at 17.7%.

Consider `CC(C)N1CCC(Cc2cncc(-c3cccc(C(=O)O)c3)n2)C1` (stereo not drawn), for which the cytotoxicity at 10 µM amounted to 9.11%.

As for `Cn1cc(C2CCCN2C(=O)c2cnc(-c3ccccn3)s2)cn1` (stereo not drawn), the cytotoxicity at 10 µM is -8.1%.

In the case of `COc1ccc(OCCN(C)S(=O)(=O)N2CCOCC2)cc1`, the cytotoxicity at 10 µM turned out to be 3.11%.

For the compound `NC(=O)c1ccc(N2CCN(CCCc3cn[nH]c3)CC2)cc1`, the cytotoxicity at 10 µM is -153%.

Regarding `O=C(NCC1CC1)c1ccc(NC(=O)c2ccco2)cc1`, the cytotoxicity at 10 µM is 7.91%.

In the case of `CCS(=O)(=O)CCSc1ccc(Br)cc1`, the cytotoxicity at 10 µM was -7%.

Regarding `CN(Cc1cc(Br)cn1C)C(=O)c1cccnc1`, the cytotoxicity at 10 µM was -5.95%.

`COCCNC(=O)NCC(C)c1ccccc1OC` (stereo not drawn): the cytotoxicity at 10 µM is 0.284%.

For `Cc1nc(CN2CCCN(C(=O)c3cccn3C)CC2)cs1`, the cytotoxicity at 10 µM is -2.06%.

With `c1cnc(-c2nc(C3CCOC3)no2)cn1` (stereo not drawn), the cytotoxicity at 10 µM is 7.09%.

On to `Cc1noc(C)c1CCCNC(=O)C1CCCN(C(=O)C2CC2)C1` (stereo not drawn), for which the cytotoxicity at 10 µM is -0.185%.

Consider `COc1cc(C(C)=O)ccc1OCC(=O)N(CC(C)C#N)C1CC1` (stereo not drawn), for which the cytotoxicity at 10 µM is -2.45%.

Regarding `Cn1c(NCC(=O)N2CCCCC2)c(C#N)c(=O)n(C)c1=O`, the cytotoxicity at 10 µM is 5.83%.

Regarding `COc1ccc(N(C)C(=O)c2ccc(Cl)c(S(C)(=O)=O)c2)cn1`, the cytotoxicity at 10 µM was -11.2%.

Regarding `Cc1ccc(S(=O)(=O)NC(=O)COc2cccc(C#N)c2)c(C)c1`, the cytotoxicity at 10 µM was 3.73%.

For the compound `CC(NC(=O)Nc1cc(F)cc(F)c1)c1nc[nH]n1` (stereo not drawn), the cytotoxicity at 10 µM was -4.02%.

Regarding `CC(Cn1cccn1)NC(=O)Nc1ccc(N2CCCC2)nc1` (stereo not drawn), the cytotoxicity at 10 µM was -0.708%.

`CN(CC(N)=O)Cc1ccc(F)cc1Cl`: the cytotoxicity at 10 µM was -3.53%.

Consider `CC(C)c1cc(NC(=O)CN2CCc3nn(C)c(=O)cc3C2)on1`, for which the cytotoxicity at 10 µM was -4.44%.

Consider `Cc1cc(NC(=O)N2CCOC(C(N)=O)C2)ccc1Br` (stereo not drawn), for which the cytotoxicity at 10 µM is -154%.

With `COc1ccc(NC(=O)N(CCO)Cc2ccsc2)cc1`, the cytotoxicity at 10 µM came to 1.37%.

With `Cc1ccc(C(=O)NCC2Cc3ccccc3O2)cc1S(C)(=O)=O` (stereo not drawn), the cytotoxicity at 10 µM was determined as 1.05%.

Turning to `CCCc1cc(N2CCCC2Cn2cc(C)cn2)n2ncnc2n1` (stereo not drawn), the cytotoxicity at 10 µM was 3.04%.

With `NS(=O)(=O)CCN1CCOC(c2ccsc2)C1` (stereo not drawn), the cytotoxicity at 10 µM was 5.31%.

In the case of `Cc1ncc(COc2ccc(N(C)S(C)(=O)=O)cc2)s1`, the cytotoxicity at 10 µM was determined as 5.89%.

As for `CC(C)OCc1cccc(NC(=O)N2CCCC(CCC(N)=O)C2)c1` (stereo not drawn), the cytotoxicity at 10 µM was 3.49%.

Regarding `COc1ccc(C(C)Nc2ncc(C(N)=O)cc2Cl)cc1OC` (stereo not drawn), the cytotoxicity at 10 µM came to 3.54%.

On to `CC(C#N)NS(=O)(=O)c1ccc2c(c1)N(C)CCC2` (stereo not drawn), for which the cytotoxicity at 10 µM is -4.28%.

Consider `Cc1nc(-c2ccsc2)ccc1C(=O)O`, for which the cytotoxicity at 10 µM is -13.8%.

As to `Cc1ccccc1[C@@H]1CN(CCOCCO)C[C@H]1C(=O)O`, the cytotoxicity at 10 µM is -4.54%.

`Cn1c(Cn2ccnc2)nnc1C1CCN(C(=O)c2ccoc2)CC1`: the cytotoxicity at 10 µM is -120%.

Consider `CC(C)Cc1cc(C(=O)NCC2CCCN(c3ccccn3)C2)on1` (stereo not drawn), for which the cytotoxicity at 10 µM turned out to be 0.101%.

Turning to `CN1CCCC2(CCN(c3cccc(C(F)(F)F)n3)C2)C1=O` (stereo not drawn), the cytotoxicity at 10 µM turned out to be 7.87%.

Take `CCc1nc(NC(=O)NCCc2cscn2)nn1C`: the cytotoxicity at 10 µM was found to be 2.31%.

In the case of `CC(C)Cc1cc(C(=O)NCC2CCCN(Cc3ccco3)C2)on1` (stereo not drawn), the cytotoxicity at 10 µM was -5.12%.

Regarding `O=C(Nc1ccc(-c2ccco2)cc1)C1CCCN(Cc2ccon2)C1` (stereo not drawn), the cytotoxicity at 10 µM amounted to 1.17%.

`CN(Cc1cc(-c2cccnc2)no1)C(=O)C1CCCN1S(C)(=O)=O` (stereo not drawn): the cytotoxicity at 10 µM is -2.54%.

Take `CCCn1ccnc1CN1CCCC(O)(CN2CCCC2)C1` (stereo not drawn): the cytotoxicity at 10 µM is -2.69%.

For the compound `Cc1cc(C(=O)N2CCC3(CCC(=O)N(CC(N)=O)C3)CC2)ccc1O`, the cytotoxicity at 10 µM is -7.5%.

Consider `COc1ccc(CN2CCN(c3nccnc3OC)CC2=O)cc1`, for which the cytotoxicity at 10 µM came out at 2.82%.

For `CCC(=O)N1CCc2[nH]cnc2C12CCN(C1CCOCC1)CC2`, the cytotoxicity at 10 µM was -6.47%.

For the compound `CC(NC(=O)c1cc2n(n1)CCCN(C(C)C)C2)c1cn2ccsc2n1` (stereo not drawn), the cytotoxicity at 10 µM is -3.39%.

As for `CSCC[C@H](NC(C)=O)c1nc(Cc2ccccc2)n[nH]1`, the cytotoxicity at 10 µM worked out at 5.06%.

Regarding `COCCN(C)c1nc(-c2ccncc2)nc2c1CCN(C(C)=O)C2`, the cytotoxicity at 10 µM is -2.16%.

Consider `O=C1CC2(CCN(Cc3ccc(-c4ccn[nH]4)s3)CC2)CN1`, for which the cytotoxicity at 10 µM was -137%.

Consider `Cc1nc(CN2CCN(C(=O)COc3c(C)ccc(C)c3C)CC2)no1`, for which the cytotoxicity at 10 µM was -1.4%.

With `Cc1cccc2[nH]c(C3CCCN3Cc3ccc(CO)o3)nc12` (stereo not drawn), the cytotoxicity at 10 µM is 10.3%.

As for `NC(=O)CCN1CCc2onc(-c3ccccc3F)c2C1`, the cytotoxicity at 10 µM was found to be 5.21%.

As to `CCC(C(=O)NC(C)(C)C)n1cccc(OC)c1=O` (stereo not drawn), the cytotoxicity at 10 µM was -1.04%.

Turning to `COc1nccnc1N1CCCC2(C1)C(=O)N(C)c1ccccc12` (stereo not drawn), the cytotoxicity at 10 µM is -6.47%.

Take `O=C(CCCc1ccc(Cl)cc1)N1CCN(C(=O)c2ccc[nH]2)CC1`: the cytotoxicity at 10 µM is 10.7%.

`CN(CCN1CCCCCC1)C(=O)c1cc(CN2CCC(O)CC2)on1`: the cytotoxicity at 10 µM was -17.5%.

`CC(C)CN1CCC(c2nc3c([nH]2)CC(C)(C)CNC3=O)C1` (stereo not drawn): the cytotoxicity at 10 µM is -10.6%.

In the case of `CN(C)C(=O)Cc1ccc(NC(=O)NC2CCCCC2)cc1`, the cytotoxicity at 10 µM was -11.3%.

On to `CCOCC(O)CN1CCN(C(=O)c2ccc(OC)cc2)CC1` (stereo not drawn), for which the cytotoxicity at 10 µM came out at 5.22%.

Turning to `Cc1nc(CC(=O)N2CCc3nnc(N(C)C)cc3C2)cs1`, the cytotoxicity at 10 µM is -7.07%.

On to `COc1cc(C)nc(N2CCN(C(=O)CSC)CC2)n1`, for which the cytotoxicity at 10 µM was -6.42%.

On to `COCC(=O)NC(C)c1cccc(Br)c1` (stereo not drawn), for which the cytotoxicity at 10 µM was -8.13%.

For `CS(=O)(=O)c1ccc(CNC(=O)N2CCC(C(N)=O)CC2)cc1`, the cytotoxicity at 10 µM was -3.78%.

For the compound `O=C(Cc1ccc2c(c1)OCCO2)NC1CC1`, the cytotoxicity at 10 µM was -11.2%.

For `O=C(Cc1ccc(F)c(Br)c1)NC1CCN(CC(F)F)CC1`, the cytotoxicity at 10 µM was -22%.

Take `Cc1cn2c(n1)CCC(NC(=O)c1cc[nH]n1)C2` (stereo not drawn): the cytotoxicity at 10 µM was -8.06%.

Regarding `CCc1nc(C2CCCN2C(=O)CCCn2cncn2)no1` (stereo not drawn), the cytotoxicity at 10 µM is -11.4%.

As to `CS(=O)(=O)N1CCC(NC(=O)COc2ccc(Cl)cc2)CC1`, the cytotoxicity at 10 µM is -4.05%.

For the compound `Cc1cnn(CC2CCCN2C(=O)c2ccc(F)c(F)c2)c1` (stereo not drawn), the cytotoxicity at 10 µM was -7.68%.

Turning to `Cc1cc(C)n(C2CCCN(C(=O)c3cc(C(N)=O)cs3)C2)n1` (stereo not drawn), the cytotoxicity at 10 µM was -11.4%.

As to `O=C(CCOCC(F)(F)F)N1CCCC(n2ccnc2)C1` (stereo not drawn), the cytotoxicity at 10 µM was -8.14%.

With `CCc1n[nH]c(C2CN(C(=O)c3ccc4c(c3)COC4)CCO2)n1` (stereo not drawn), the cytotoxicity at 10 µM was -1.63%.

On to `Cc1ccc(CN(CC(=O)N2CCOC(C)C2)C2CC2)cc1` (stereo not drawn), for which the cytotoxicity at 10 µM was -11.9%.

Regarding `CCc1nc(CN2CCCN(C(=O)COC)CC2)cs1`, the cytotoxicity at 10 µM was -18.9%.

`O=C(c1csc(-c2cccs2)n1)N1CCCC1Cn1cccn1` (stereo not drawn): the cytotoxicity at 10 µM is -4.69%.

Regarding `CNC(=O)[C@@H](c1ccccc1OC)N1CCC[C@H]1C(=O)N1CC[C@@H](O)C1`, the cytotoxicity at 10 µM is -2.71%.

Turning to `CN1C(=O)CC(c2ccccc2)C12CCN(CCO)CC2` (stereo not drawn), the cytotoxicity at 10 µM is 6.47%.

For the compound `CN(C)S(=O)(=O)N1CCC2(CC1)CC(Oc1ccccn1)CO2` (stereo not drawn), the cytotoxicity at 10 µM was -133%.

As for `Cc1occc1C(=O)N1CCC2(CCCN(Cc3cccs3)C2)C1` (stereo not drawn), the cytotoxicity at 10 µM was 4.3%.

Consider `CS(=O)(=O)N1CCOCC2(CN(Cc3ccccn3)CCO2)C1` (stereo not drawn), for which the cytotoxicity at 10 µM amounted to 3.42%.

Take `Cc1occc1C(=O)N1C[C@@H](OCc2cccnc2)[C@H]2OCCC[C@@H]21`: the cytotoxicity at 10 µM amounted to 3.16%.

In the case of `O=C(c1ccnnc1)N1C[C@@H]2C[C@@H](c3nc(C4CC4)cs3)O[C@@H]2C1`, the cytotoxicity at 10 µM was -124%.

In the case of `COc1cccc(-c2n[nH]cc2CNC2CCN(C(C)C)CC2)c1`, the cytotoxicity at 10 µM turned out to be 0.353%.

With `COCCOCC(=O)N1C[C@@H]2CC[C@H]1CN(C1Cc3ccccc3C1)C2`, the cytotoxicity at 10 µM is -9.04%.

Turning to `CCNc1nc2cn(-c3ccc(Cl)cc3)c(=O)c-2c[nH]1`, the cytotoxicity at 10 µM came out at 7.67%.

As to `CN(C)C(=O)N1C[C@H]2CC[C@@H](C1)N(S(=O)(=O)c1cccnc1)C2`, the cytotoxicity at 10 µM was -6.55%.

`Cc1cc(CN2C[C@@H]3CC[C@H]2CN(Cc2c(C)noc2C)C3)ccc1F`: the cytotoxicity at 10 µM was -6.74%.

As to `O=C(CC1CCCC1)N1C[C@@H]2C[C@@H]1CN2`, the cytotoxicity at 10 µM is -0.714%.
